Measurements published in ChEMBL document CHEMBL1165949, “Dammaranes from Gynostemma pentaphyllum and synthesis of their derivatives as inhibitors of protein tyrosine phosphatase 1B” (Bioorg Med Chem, 2010).

What was measured:
[1] = biological target: T1, Tyrosine-protein phosphatase non-receptor type 1 (Homo sapiens, UniProt P18031); experiment: Inhibition of PTP1B by pNPP hydrolase assay
T1 sequence (P18031 whole entry): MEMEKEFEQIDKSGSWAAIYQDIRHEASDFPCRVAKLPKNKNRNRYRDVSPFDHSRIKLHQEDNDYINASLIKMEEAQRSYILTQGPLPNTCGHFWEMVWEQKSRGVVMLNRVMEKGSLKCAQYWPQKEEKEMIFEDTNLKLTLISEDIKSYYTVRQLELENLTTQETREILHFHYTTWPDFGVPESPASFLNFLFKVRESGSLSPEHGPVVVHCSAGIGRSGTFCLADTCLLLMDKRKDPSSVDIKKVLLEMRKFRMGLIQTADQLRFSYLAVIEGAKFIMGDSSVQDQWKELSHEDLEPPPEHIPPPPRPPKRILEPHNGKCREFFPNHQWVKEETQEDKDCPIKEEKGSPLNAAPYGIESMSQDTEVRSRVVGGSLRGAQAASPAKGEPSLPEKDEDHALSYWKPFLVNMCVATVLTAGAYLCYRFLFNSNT
Method in brief: (§1)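 Enzyme activity (PTP1B or TCPTP) was measured by hydrolysis of p-nitrophenyl phosphate (pNPP), with {4-[4-(4-oxalylphenoxymethyl)-benzyloxy]-phenyl}-oxo-acetic acid as the reference inhibitor. IC50 was derived by regression analysis and reported as mean ± SD of three replications.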

[2] = biological target: T1, Tyrosine-protein phosphatase non-receptor type 1; experiment: Inhibition of PTP1B; method in brief: as §1
[3] = biological target: T2, Tyrosine-protein phosphatase non-receptor type 2 (Homo sapiens, UniProt P17706); experiment: Inhibition of TCPTP by pNPP hydrolase assay; method in brief: as §1
T2 sequence (P17706 whole entry): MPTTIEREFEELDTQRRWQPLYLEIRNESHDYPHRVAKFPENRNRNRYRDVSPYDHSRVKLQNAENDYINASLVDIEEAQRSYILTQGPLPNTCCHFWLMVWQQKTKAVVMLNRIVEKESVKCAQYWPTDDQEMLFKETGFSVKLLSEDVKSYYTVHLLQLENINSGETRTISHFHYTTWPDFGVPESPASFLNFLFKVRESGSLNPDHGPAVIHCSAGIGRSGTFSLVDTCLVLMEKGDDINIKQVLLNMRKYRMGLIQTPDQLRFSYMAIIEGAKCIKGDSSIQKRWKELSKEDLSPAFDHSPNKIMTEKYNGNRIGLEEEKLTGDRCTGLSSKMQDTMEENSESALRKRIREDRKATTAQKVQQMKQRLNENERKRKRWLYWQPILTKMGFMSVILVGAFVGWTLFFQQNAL

[4] = biological target: T3, Tyrosine-protein phosphatase non-receptor type 1 (Homo sapiens) (UniProt P18031); experiment: Inhibition of PTP1B at 20 uM by pNPP hydrolase assay
T3 sequence (whole entry): T1 sequence (P18031 whole entry)

[5] = Selectivity ratio of IC50 for TCPTP to IC50 for PTP1B

Row | Structure (SMILES) | IC50 [1] | IC50 [2] | IC50 [3] | inhibition [4] | Ratio IC50 [5]
1 | CC(C)=C[C@@H]1C[C@](O)([C@H]2CC[C@@H]3[C@@H]2CC[C@H]2[C@@]3(C)CC[C@H]3C(C)(C)C(NCc4cc(F)cc(F)c4)CC[C@]23C)C(=O)O1 (some centres undefined) | 11.6 µM |  |  |  | 
2 | CC(C)=C[C@H]1C[C@@](O)([C@H]2CC[C@@H]3[C@@H]2CC[C@H]2[C@@]3(C)CC[C@H]3C(C)(C)[C@@H](O)CC[C@]23C)C(=O)O1 | 9.6 µM | 5.3 µM |  |  | 
3 | CCCCC(=O)[C@H]1CC[C@]2(C)[C@H]3CC[C@H]4[C@@H](CC[C@@H]4[C@@]4(O)C[C@@H](C=C(C)C)OC4=O)[C@]3(C)CC[C@H]2C1(C)C | 4.14 µM |  | 11.8 µM |  | 
4 | CC(=O)O[C@H]1CC[C@]2(C)[C@H]3CC[C@H]4[C@@H](CC[C@@H]4[C@@]4(O)C[C@@H](C=C(C)C)OC4=O)[C@]3(C)CC[C@H]2C1(C)C | 12.7 µM |  |  |  | 
5 | CCC(=O)[C@H]1CC[C@]2(C)[C@H]3CC[C@H]4[C@@H](CC[C@@H]4[C@@]4(O)C[C@@H](C=C(C)C)OC4=O)[C@]3(C)CC[C@H]2C1(C)C | 4.6 µM |  | 14.7 µM |  | 
6 | CC(C)=C[C@@H]1C[C@](O)([C@H]2CC[C@@H]3[C@@H]2CC[C@H]2[C@@]3(C)CC[C@H]3C(C)(C)C(=O)CC[C@]23C)C(=O)O1 | 13.1 µM |  | 34.1 µM |  | 
7 | COc1ccc(CNC2CC[C@]3(C)[C@H]4CC[C@H]5[C@@H](CC[C@@H]5[C@@]5(O)C[C@@H](C=C(C)C)OC5=O)[C@]4(C)CC[C@H]3C2(C)C)cc1 (some centres undefined) |  |  |  | 24% | 
8 | CC(C)=C[C@@H]1C[C@](O)([C@H]2CC[C@@H]3[C@@H]2CC[C@H]2[C@@]3(C)CC[C@H]3C(C)(C)C(NCc4ccc([N+](=O)[O-])cc4)CC[C@]23C)C(=O)O1 (some centres undefined) | 6.58 µM |  |  |  | 
9 | CC(C)=C[C@@H]1C[C@](O)([C@H]2CC[C@@H]3[C@@H]2CC[C@H]2[C@@]3(C)CC[C@H]3C(C)(C)[C@@H](O)CC[C@]23C)C(=O)O1 | 11.3 µM | 15.7 µM |  |  | 

The remaining compounds from weak to strong by IC50 [1], led by results:

Row | IC50 [1] | IC50 [2] | IC50 [3] | inhibition [4] | Ratio IC50 [5] | Structure (SMILES)
10 | 2.75 µM |  | 4.15 µM |  |  | CC(C)=C[C@@H]1C[C@](O)([C@H]2CC[C@@H]3[C@@H]2CC[C@H]2[C@@]3(C)CC[C@H]3C(C)(C)[C@@H](C(=O)c4ccccc4)CC[C@]23C)C(=O)O1
11 | 2.61 µM |  | 3.9 µM |  |  | COc1ccc(C(=O)O[C@H]2CC[C@]3(C)[C@H]4CC[C@H]5[C@@H](CC[C@@H]5[C@@]5(O)C[C@@H](C=C(C)C)OC5=O)[C@]4(C)CC[C@H]3C2(C)C)cc1
12 | 2.36 µM |  | 5.14 µM |  |  | CC(C)=C[C@@H]1C[C@](O)([C@H]2CC[C@@H]3[C@@H]2CC[C@H]2[C@@]3(C)CC[C@H]3C(C)(C)[C@@H](OC(=O)c4ccccn4)CC[C@]23C)C(=O)O1
13 | 2.08 µM |  | 12 µM |  |  | COc1cccc(C(=O)O[C@H]2CC[C@]3(C)[C@H]4CC[C@H]5[C@@H](CC[C@@H]5[C@@]5(O)C[C@@H](C=C(C)C)OC5=O)[C@]4(C)CC[C@H]3C2(C)C)c1
14 | 1.96 µM |  | 3.38 µM |  |  | CC(C)=C[C@@H]1C[C@](O)([C@H]2CC[C@@H]3[C@@H]2CC[C@H]2[C@@]3(C)CC[C@H]3C(C)(C)[C@@H](OC(=O)c4ccccc4[N+](=O)[O-])CC[C@]23C)C(=O)O1
15 | 1.9 µM |  | 4.05 µM |  |  | COc1ccccc1C(=O)O[C@H]1CC[C@]2(C)[C@H]3CC[C@H]4[C@@H](CC[C@@H]4[C@@]4(O)C[C@@H](C=C(C)C)OC4=O)[C@]3(C)CC[C@H]2C1(C)C
16 | 1.7 µM |  | 2.26 µM |  |  | CC(C)=C[C@@H]1C[C@](O)([C@H]2CC[C@@H]3[C@@H]2CC[C@H]2[C@@]3(C)CC[C@H]3C(C)(C)[C@@H](OC(=O)c4cccc([N+](=O)[O-])c4)CC[C@]23C)C(=O)O1
17 | 1.62 µM |  | 2.87 µM |  |  | CC(C)=C[C@@H]1C[C@](O)([C@H]2CC[C@@H]3[C@@H]2CC[C@H]2[C@@]3(C)CC[C@H]3C(C)(C)[C@@H](OC(=O)c4ccc([N+](=O)[O-])cc4[N+](=O)[O-])CC[C@]23C)C(=O)O1
18 | 1.42 µM |  | 5.1 µM |  |  | CC(C)=C[C@@H]1C[C@](O)([C@H]2CC[C@@H]3[C@@H]2CC[C@H]2[C@@]3(C)CC[C@H]3C(C)(C)[C@@H](OC(=O)c4ccc([N+](=O)[O-])cc4)CC[C@]23C)C(=O)O1
19 | 0.5 µM |  | 1.22 µM |  |  | CC(C)=C[C@@H]1C[C@](O)([C@H]2CC[C@@H]3[C@@H]2CC[C@H]2[C@@]3(C)CC[C@H]3C(C)(C)[C@@H](OC(=O)c4ccc(C(=O)O)c([N+](=O)[O-])c4)CC[C@]23C)C(=O)O1
20 | 0.33 µM |  | 1.62 µM |  | 4.9 | CC(C)=C[C@@H]1C[C@](O)([C@H]2CC[C@@H]3[C@@H]2CC[C@H]2[C@@]3(C)CC[C@H]3C(C)(C)[C@@H](OC(=O)c4cccc(C(=O)O)c4)CC[C@]23C)C(=O)O1
21 | 0.27 µM |  | 0.97 µM |  |  | CC(C)=C[C@@H]1C[C@](O)([C@H]2CC[C@@H]3[C@@H]2CC[C@H]2[C@@]3(C)CC[C@H]3C(C)(C)[C@@H](OC(=O)c4ccc(C(=O)O)cc4)CC[C@]23C)C(=O)O1
